Measurements from different studies.
Compare with care: the assays were run in different laboratories.
Cell line: MCF-10A
Observed: cell growth or viability

CCOC(=O)c1c(C)nc2ccc(-c3ccc(F)c(F)c3)cc2c1O
IC50 (MTT; 48 h): > 100 µM

CO[C@H]1[C@H](O[C@H]([C@H]2O[C@@H](n3ccc(=O)[nH]c3=O)[C@H](O)[C@@H]2O)[C@H](NCCCNC(=O)[C@@H](NC(=O)[C@@H](NC(=O)N[C@H](C(=O)O)C(C)C)[C@@H]2CCN=C(N)N2)[C@@H](O)C(C)C)C(=O)O)O[C@H](CN)[C@H]1O
IC50 (WST-1): > 35 µM

CCOC(=O)c1c(C)nc2ccc(-c3ccc(OCc4ccccc4)c(F)c3)cc2c1O
IC50 (MTT; 48 h): > 100 µM

COc1ccc(C(=O)N/N=C/c2cn(S(=O)(=O)c3ccc(C)cc3)c3ccccc23)cc1
IC50 (MTT; 48 h): > 50 µM

CCOC(=O)c1c(C)nc2ccc(-c3ccc(F)cc3)cc2c1O
IC50 (MTT; 48 h): > 100 µM

Cc1ccc(S(=O)(=O)n2cc(/C=N/NC(=O)c3cccc4ccccc34)c3ccccc32)cc1
IC50 (MTT; 48 h): > 50 µM

CO[C@H]1[C@H](O[C@H]([C@H]2O[C@@H](n3ccc(=O)[nH]c3=O)[C@H](O)[C@@H]2O)[C@H](NCCCNC(=O)[C@@H](NC(=O)[C@@H](NC(=O)N[C@H](C(=O)O)C(C)C)[C@@H]2CCN=C(N)N2)[C@@H](OC(=O)CCCCCCCCCCCCN(O)C(=N)N)C(C)C)C(=O)O)O[C@H](CN)[C@H]1O
IC50 (WST-1): > 35 µM

CN(C)C(=S)[N-]N=C(c1ccccn1)c1ccccn1.[O]=[V+]=[O]
IC50 (MTT; 48 h): 19.2 µM

CC(C)Cc1ccc([C@H](C)C(=O)O)cc1
IC50 (SRB; 72 h): 435 µM

CC(=O)O[C@H]1C(=O)[C@@]2(C)[C@H]([C@H](OC(=O)c3ccccc3)[C@]3(O)C[C@H](OC(=O)[C@H](O)[C@@H](NC(=O)c4ccccc4)c4ccccc4)C(C)=C1C3(C)C)[C@]1(OC(C)=O)CO[C@@H]1C[C@@H]2O
IC50 (MTT; 48 h): > 100 µM

Cc1ccc(S(=O)(=O)n2cc(/C=N/NC(=O)c3ccc(C)c(F)c3)c3ccccc32)cc1
IC50 (MTT; 48 h): > 50 µM
